Measured values reported in ChEMBL document CHEMBL1124947, “Cationic antiprotozoal drugs. Trypanocidal activity of 2-(4'-formylphenyl)imidazo[1,2-a]pyridinium guanylhydrazones and related derivatives of quaternary heteroaromatic compounds” (J Med Chem, 1990).

Legend:
Format in all cases: functional
Mus musculus [1] = assay: Trypanocidal Activity at I.C.E. value 0.65 when administered subcutaneously.
Method in brief: (§1)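 Mice, in groups of five per dose, were given a standard inoculum of blood-stage T. rhodesiense that is lethal to all untreated controls, then dosed subcutaneously. Usually 11 dose levels were used (2^n × 0.42 mg/kg).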

Mus musculus [2] = assay: Trypanocidal Activity at I.C.E. value 0.47 when administered subcutaneously.
Method in brief: (§2)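 Blood-stage T. rhodesiense infection came from a standard inoculum lethal to all untreated mice. Drug was given by subcutaneous injection to groups of five mice. Survival beyond 30 days counted as cure. […] Sub-curative doses scored 0, and data were normalized at each dose.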

Mus musculus [3] = assay: Trypanocidal Activity at I.C.E. value 0.16 when administered subcutaneously.
[4] = test system: Trypanosoma brucei rhodesiense; assay: In Vitro measurement of inhibition of thymidine uptake in cell culture of Trypanosoma rhodesiense; conditions: read-out: ID50 (the source's name)
Method in brief: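 Parasites harvested from infected rats and incubated 3 h across a drug concentration series, usually 0.1–100 µg/mL. Incorporation of radiolabeled thymidine measured. ID50 is the concentration (µg/mL) producing 50% inhibition.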

[5] = test system: Trypanosoma brucei rhodesiense; assay: In Vitro measurement of inhibition of leucine uptake in cell culture of Trypanosoma rhodesiense; conditions: read-out: ID50 (the source's name)
Method in brief: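 Trypanosomes harvested from infected rats, cultured 3 h with several concentrations of drug, usually 0.1–100 µg/mL. Radiolabeled L-leucine uptake measured. ID50 is the concentration in µg/mL giving 50% inhibition of incorporation.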

Mus musculus [6] = assay: Trypanocidal Activity at I.C.E. value 0.36 when administered subcutaneously.
Mus musculus [7] = assay: Trypanocidal Activity at I.C.E. value 0.57 when administered perorally.
Mus musculus [8] = assay: Trypanocidal Activity at I.C.E. value 0.57 when administered subcutaneously.; method in brief: as §1
Mus musculus [9] = assay: Trypanocidal Activity at I.C.E. value 0.44 when administered subcutaneously.; method in brief: as §2
Mus musculus [10] = assay: Trypanocidal Activity at I.C.E. value 0.59 when administered subcutaneously.; method in brief: as §1
Mus musculus [11] = assay: Trypanocidal Activity at I.C.E. value 0.32 when administered subcutaneously.; method in brief: as §2
Mus musculus [12] = assay: Trypanocidal Activity at I.C.E. value 0.67 when administered subcutaneously.; method in brief: as §1
Mus musculus [13] = assay: Trypanocidal Activity at I.C.E. value 0.34 when administered subcutaneously.; method in brief: as §2
Mus musculus [14] = assay: Trypanocidal Activity at I.C.E. value 0.24 when administered subcutaneously.; method in brief: as §2
Mus musculus [15] = assay: Trypanocidal Activity at I.C.E. value 0.71 when administered subcutaneously.; method in brief: as §1
Mus musculus [16] = assay: Trypanocidal Activity at I.C.E. value 0.17 when administered subcutaneously.
Mus musculus [17] = assay: Trypanocidal Activity at I.C.E. value 0.52 when administered subcutaneously.; method in brief: as §2

Br.C=CCNC(=N)N/N=C/c1ccc(-c2cn3ccccc3[n+]2C)cc1.[Br-]
CD50 (Mus musculus [1]): 0.2 mg/kg

Br.CC/N=C(\NCC)N/N=C/c1ccc(/C=C/c2cn3c(C)cccc3[n+]2C)cc1.[Br-]
CD50 (Mus musculus [1]): 0.4 mg/kg

Br.Cc1ccc2n(c1)cc(-c1ccc(/C=N/NC(=N)N3CCOCC3)cc1)[n+]2C.[Br-]
CD50 (Mus musculus [2]): 0.8 mg/kg

C[n+]1cscc1COc1ccc(/C=N/NC(=N)N2CCCC2)cc1.Cc1ccc(S(=O)(=O)O)cc1.Cc1ccc(S(=O)(=O)[O-])cc1
CD50 (Mus musculus [3]): 13 mg/kg | IC50 [4]: 2.2 µg/mL | IC50 [5]: 0.7 µg/mL

Br.CC/N=C(\NCC)N/N=C/c1ccc(OCc2cn3cc(C)ccc3[n+]2C)cc1.[Br-]
CD50 (Mus musculus [6]): 1.6 mg/kg

Br.Cc1ccc2n(c1)cc(/C=C/c1ccc(/C=N/NC(=N)N)cc1)[n+]2C.[Br-]
CD50 (Mus musculus [1]): 0.8 mg/kg

Br.CCNC(=N)N/N=C/c1ccc(-c2cn3ccc(C)cc3[n+]2C)cc1.[Br-]
CD50 (Mus musculus [7]): 13 mg/kg | CD50 (Mus musculus [8]): 0.1 mg/kg

Br.Cn1cc[n+](C)c1/C=C/c1ccc(/C=N/NC(=N)NO)cc1.[Br-]
CD50 (Mus musculus [2]): 0.8 mg/kg

Cc1ccc2n(c1)cc(-c1ccc(/C=N/Nc3nc(N)nc(N)n3)cc1)[n+]2C.[I-]
IC50 [4]: 0.3 µg/mL | IC50 [5]: > 10 µg/mL

Br.C[n+]1c(-c2ccc(/C=N/NC(=N)N3CCCCC3)cc2)cn2ccccc21.[Br-]
CD50 (Mus musculus [9]): 0.8 mg/kg

Br.CCCNC(=N)N/N=C/c1ccc(-c2cn3ccccc3[n+]2C)cc1.[Br-]
CD50 (Mus musculus [10]): 0.1 mg/kg

Cc1ccc(S(=O)(=O)[O-])cc1.Cn1cc[n+](C)c1/C=C/c1ccc(/C=N/NC(=O)c2ccc(N)cc2)cc1
CD50 (Mus musculus [11]): 26 mg/kg

Br.CSC(=N)N/N=C/c1ccc(OCc2cn3ccccc3[n+]2C)cc1.[Br-]
CD50 (Mus musculus [9]): 26 mg/kg | IC50 [4]: 4.6 µg/mL | IC50 [5]: 3.3 µg/mL

Br.CCNC(=N)N/N=C/c1ccc(OCc2cn3cc(C)ccc3[n+]2C)cc1.[Br-]
CD50 (Mus musculus [12]): 0.4 mg/kg

C[n+]1c(COc2ccc(/C=N/NC(=N)N)cc2)cn2cc(C(F)(F)F)ccc21.Cc1ccc(S(=O)(=O)O)cc1.Cc1ccc(S(=O)(=O)[O-])cc1
CD50 (Mus musculus [12]): 6.6 mg/kg

C[n+]1c(-c2ccc(C(N)=S)cc2)cn2ccccc21.Cc1ccc(S(=O)(=O)[O-])cc1
CD50 (Mus musculus [13]): 53 mg/kg

C[n+]1c(-c2ccc(/C=N/NC(N)=S)cc2)cn2ccccc21.Cc1ccc(S(=O)(=O)[O-])cc1
CD50 (Mus musculus [14]): 106 mg/kg

Br.Cc1ccn2cc(-c3ccc(/C=N/NC(=N)NO)cc3)[n+](C)c2c1.[Br-]
CD50 (Mus musculus [15]): 0.2 mg/kg | IC50 [4]: 0.9 µg/mL | IC50 [5]: 0.7 µg/mL

Br.C[n+]1c(-c2ccc(/C=N/NC3=NCCCN3)cc2)cn2ccsc21.[Br-]
CD50 (Mus musculus [2]): 0.2 mg/kg

Br.C[n+]1c(COc2ccc(/C=N/NC(=N)NO)cc2)cn2ccccc21.[Br-]
CD50 (Mus musculus [8]): 0.4 mg/kg

Br.C[n+]1c(-c2ccc(/C=N/NC3=NCCN3)cc2)cn2ccsc21.[Br-]
CD50 (Mus musculus [9]): 0.8 mg/kg | IC50 [4]: 0.6 µg/mL | IC50 [5]: 0.8 µg/mL

Br.C[n+]1c(COc2ccc(/C=N/NC(=N)NO)cc2)cn2cc(C(F)(F)F)ccc21.[Br-]
CD50 (Mus musculus [10]): 6.6 mg/kg

Br.CCS(=O)(=O)c1ccc2n(c1)cc(-c1ccc(/C=N/NC(=N)N)cc1)[n+]2C.[Br-]
CD50 (Mus musculus [12]): 0.8 mg/kg

Br.C[n+]1c(-c2ccc(/C=N/NC3=NCCN3)cc2)c(Br)n2ccccc21.[Br-]
CD50 (Mus musculus [16]): 3.3 mg/kg | IC50 [4]: 0.7 µg/mL | IC50 [5]: 0.7 µg/mL

Br.Cc1ccn2cc(COc3ccc(/C=N/NC(=N)N)cc3)[n+](C)c2c1.[Br-]
CD50 (Mus musculus [7]): 6.6 mg/kg | CD50 (Mus musculus [17]): 0.2 mg/kg

Br.Cc1ccn2cc(-c3ccc(/C=N/NC4=NCCCN4)cc3)[n+](C)c2c1.[Br-]
CD50 (Mus musculus [7]): 6.6 mg/kg | CD50 (Mus musculus [12]): 0.1 mg/kg | IC50 [4]: 0.7 µg/mL | IC50 [5]: 1.1 µg/mL

Br.Cc1ccn2cc(COc3ccc(/C=N/NC(=N)N4CCCC4)cc3)[n+](C)c2c1.[Br-]
CD50 (Mus musculus [11]): 0.4 mg/kg

CCSc1ccc2n(c1)cc(-c1ccc(/C=N/Nc3nc(N)nc(N)n3)cc1)[n+]2C.Cc1ccc(S(=O)(=O)[O-])cc1
CD50 (Mus musculus [15]): 1.6 mg/kg | IC50 [4]: 0.6 µg/mL | IC50 [5]: > 10 µg/mL

Br.C[n+]1c(-c2ccc(/C=N/NC3=NCCN3)cc2)cn2c1CCCC2.[Br-]
CD50 (Mus musculus [9]): 0.4 mg/kg

Br.Cn1cc[n+](C)c1COc1ccc(/C=N/NC(=N)N)cc1.[Br-]
CD50 (Mus musculus [3]): 6.6 mg/kg
